The EternaBench riboswitch data

System: MS2 coat protein
Test: apparent Kd, MS2 coat protein; higher = weaker binding; RNA-MaP array; FMN 200 µM where present
Method in brief: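 The titrant was SNAP-549-labelled MS2 coat protein, run from 0.7 or 1.5 nM in doubling steps to 3 µM. It was applied to designs transcribed by stalled E. coli RNA polymerase on Illumina sequencing-chip clusters, without ligand first and then with constant ligand, in 100 mM Tris-HCl pH 7.5, 80 mM KCl, 4 mM MgCl2, BSA, DTT, yeast tRNA and Tween-20. The apparent Kd is the median of filtered per-cluster binding-curve fits, with green signal normalised to red-channel RNA signal and control-cluster median Fmax.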

[1] = designed as: ON switch for flavin mononucleotide, no ligand
[2] = ligand present: flavin mononucleotide, designed as: ON switch for flavin mononucleotide
[3] = designed as: OFF switch for flavin mononucleotide, no ligand
[4] = ligand present: flavin mononucleotide, designed as: OFF switch for flavin mononucleotide

Row | Sequence | apparent Kd [1] [nM] | apparent Kd [2] [nM] | apparent Kd [3] [nM] | apparent Kd [4] [nM]
1 | CUGCCUACAUGAGGAUCACCCAUGUCUGGCGAAAGAGUUCAGUAGGAUAUGAGAUUGGGUAAUCAUCAGAAGGGCUGGCAAAAG | 37.5 | 14.2 | – | –
2 | GUCAGCUCGUGAGGAUAUACAACACUGCUUCGUCAGUGUAUUAAGAUCACAUGAGGAUCACCCAUGUAGAAGGCACGAGCUGAU | – | – | 12.2 | 211
3 | CGCAACUUUUCUCAUGUAAACAUGAGGAUCACCCAUGUAAUGAGAAGGAGGAGGAAGAGAGAAUCCUAGGAUAUCAGAGUUGCG | – | – | 7.12 | 6.01
4 | GCCUCACAUGAGGAUCACCCAUGUCAGGAUAUAGGAGACGGUAGCUUUGCUGCCUUCGCUAGAAGGGACUGGCU | – | – | 33.5 | 55.4
5 | CGCUAAGAGAACGAUACGAAUAGACAUGAGGAUCACCCAUGUAGAAGGACAACGGAAUAAACGUUGUAGGAUAUACAUUUAGCG | – | – | 17.4 | 45.3
6 | GGUACUCAAAGAGUACUUGGUCGAACAUGAGGAUCACCCAUGUAGGAUAUGUAAAGCAAGAAGUAACAGAAGGACAUGUGCAGC | – | – | 13.1 | 17.1
7 | UGUUAUAGAGGAUAUGCGUGAAUAUAGAUUCAUGGAAAUUUACAUGAGGAUCACCCAUGUAGAAGGCUGUGAUU | – | – | 14.4 | 15.3
8 | AGUAUGUACGCAGGAUAUACAUGAGGAUCACCCAUGUGGAACAGUGUAGUACUAGUUGAUCCUCAGUAGAAGGGCGGUCGAAUA | – | – | 63.6 | 46.4
9 | GGUACUCAAAGAGUACUUGGUCGAACAUGAGGAUCACCCAUGUAGGAUAUGCGAAGCAAGAAGUAGCAGAAGGGCAUGUGCAGC | – | – | 17.7 | 16.1
10 | CCGCAAAUGCAGGAUAUCGUAUCGGAAACGAUACGAGAAGGGUAAACAUGAGGAUCACCCAUGUUCCUUAACGG | – | – | 17.9 | 17
11 | UGUGUGAGACAGGAUAUGCCAGAUGUAUUACUGGUAGAAGGGUCUACAUGAGGAUCACCCAUGUGGCCGGCCGG | – | – | 27.1 | 61.8
12 | GGUGGUACAGAGAAGGCGCCGCAGCUCUUCCUCCCAUCCCAACGACAUGAGGAUCACCCAUGUAGCGAGGAUAUCUGUGCCAUC | – | – | 7.05 | 22.5
13 | CUUUUGUGAGGAUAUUCGUAGUAGGGUCAUGGCAUUAUUAUGAAGAAGGCACAUGAGGAUCACCCAUGUACCUU | – | – | 17.3 | 34.6
14 | AUCAGCUCGUCAGGAUAUACGUCACUGCGUCAGCAGUGUGGUAAGAUCACAUGAGGAUCACCCAUGUAGAAGGGACGAGCUGAU | – | – | 39.7 | 696
15 | UUUGUACAUGAGGAUCACCCAUGUCAGGAUAUGUCAUCGCCGUCCGACGGCCGGCGUCACAGAAGGGACAUGCA | – | – | 27.8 | 78.1
16 | GUCAGCUCGUGAGGAUAUACAACACUGCUUCGGCAGUGUAUCAAGAUCACAUGAGGAUCACCCAUGUAGAAGGCACGAGCUGAU | – | – | 13.2 | 234
17 | GGACGUCACAUGAACAUGAGGAUCACCCAUGUAACUAGACAUGAGGAUAUGGAACCUAAUUGGUUCCAGAAGGCAUGGACGUCC | 194 | 32.2 | – | –
18 | UAUAUAUAGUAAGGAUAUGUAUUUAUUUAAUAAACAGAAGGUACUGACAUGAGGAUCACCCAUGUUUUAGUGUGGGCAUGUAGA | – | – | 79.7 | 149
19 | AGCUGUGGCCGAGGAUAUCUGUCUCAUAAAACCGAAAUAUAAUCGGACAUGAGGAUCACCCAUGUAGAGAAGGCGGUCUCAGCA | – | – | 21.3 | 83.7
20 | UCAAUUGCGUAGGAUAUACGGGCGCAGGCUAGAGUAGAAGGACGCACAUGAGGAUCACCCAUGUGGGUACCGAU | – | – | 17.7 | 114
21 | GGAUAGGACAGAGGAUAUACGUGCUAGAGAUACUAGCAACAUUUCCUCACAUGAGGAUCACCCAUGUAGAAGGCUGUCCUAUCG | – | – | 8.16 | 190
22 | CGAAGUCCGUAGAAGGGUGACAUGAGGAUCACCCAUGUGCGAGCGGAUGGAGUCAGCGGCUCGCCACAGGAUAUACGGAGCACG | 30.6 | 65.3 | – | –
23 | UUAAUAAUACAAGGAUAUCAAUUGUUCUUAAGACAUACAUGAGGAUCACCCAUGUUAAUAUAUGUUGAGAAGGUGUAUUUUCAG | 35.7 | 26.7 | – | –
